Results as given in ChEMBL document CHEMBL1123566, “Synthesis and cardiac electrophysiological activity of 2- and 3-[(substituted phenyl)alkyl]quinuclidines. Structure-activity relationships” (1987).
Where “and” joins values, the source holds several entries; their conditions need not be identical. Equal entries are not always repeated.

Legend:
[1] = tested on: Canis familiaris; assay: Heart rate was determined by intraduodenal administration of two doses of 10 mg/kg (low dose) of compound in anesthetized dogs. Value was reported for experiment 1; format: functional, Canis lupus familiaris
Summary of the method: (§1)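 Anesthetized dogs; compound given intraduodenally, generally as two doses, the second a cumulative (high) dose. LV functional refractory period and conduction time measured 15, 30 and 45 min after dosing; heart rate and blood pressure measured during nonpacing intervals. Values are % change from control, given per individual animal. Active if FRP or CT prolonged by ≥12%.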

[2] = tested on: Canis familiaris; assay: Heart rate was determined by intraduodenal administration of two dosages of 30 mg/kg of compound in anesthetized dogs. Value was reported for experiment 1; format: functional, Canis lupus familiaris; summary of the method: as §1
[3] = species on record: Canis familiaris; assay: (§2) In vitro electrophysiological evaluation in canine cardiac occurred is 100 uM; format: functional; conditions: Canis lupus familiaris; Heart
[4] = tested on: Canis familiaris; assay: Heart rate was determined by intraduodenal administration of two dosages of 10 mg/kg of compound in anesthetized dogs. Value was reported for experiment 2; format: functional, Canis lupus familiaris; summary of the method: as §1
[5] = tested on: Canis familiaris; assay: Mean arterial blood pressure was determined by intraduodenal administration of two dosages of 30 mg/kg of compound in anesthetized dogs. Value was reported for experiment 1; format: functional, Canis lupus familiaris
Summary of the method: (§3)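 Anesthetized dogs received two intraduodenal doses, the second cumulative (low dose/high dose). Left ventricular FRP and CT were measured 15, 30 and 45 min after dosing. Heart rate and mean blood pressure were taken during nonpacing intervals. Values are percent change from control. The vehicle was 5% dextrose in water/tragacanth. Activity was defined as ≥12% prolongation of FRP or CT.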

[6] = species on record: Canis familiaris; assay: (§4) In vitro electrophysiological activity in canine cardiac occurred is 10 uM; format: functional, Canis lupus familiaris, Heart
[7] = tested on: Canis familiaris; assay: Conduction time was determined by intraduodenal administration of two doses of 30 mg/kg (high dose) of compound in anesthetized dogs. Value was reported for experiment 1; format: functional, Canis lupus familiaris; summary of the method: as §1
[8] = tested on: Canis familiaris; assay: Mean arterial blood pressure was determined by intraduodenal administration of two dosages of 10 mg/kg of compound in anesthetized dogs. Value was reported for experiment 1; format: functional, Canis lupus familiaris; summary of the method: as §3
[9] = tested on: Canis familiaris; assay: Conduction time was determined by intraduodenal administration of two doses of 24 mg/kg (high dose) of compound in anesthetized dogs. Value was reported for experiment 2; format: functional, Canis lupus familiaris; summary of the method: as §1
[10] = species on record: Canis familiaris; assay: In vitro electrophysiological evaluation in canine cardiac Purkinje fibres reported as maximum percent change Vmax concentration range of 1-100 uM; Minimal (<10% decrease or increase in V max).; format: functional; conditions: Canis lupus familiaris; Purkinje fiber
Summary of the method: (§5)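 Canine cardiac Purkinje fibres, intracellular microelectrode recording, paced at a basic cycle length of 1 s. APD95 and Vmax read simultaneously. Compound: 10 mM stock in deionized water, diluted into Tyrode's solution, tested over the stated concentration range. Each fibre used once as its own control. Result is % change from control, given at 10 µM or as the maximum with its concentration. M = <10% decrease or an increase in Vmax.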

[11] = species on record: Canis familiaris; assay: In vitro electrophysiological evaluation in canine cardiac ventricular muscle reported as % change for conduction time(CT) at 10 uM at 0.1-100 uM concentration range; Minimal (<10% decrease or increase in CT).; format: functional, Canis lupus familiaris, Muscle tissue
[12] = species on record: Canis familiaris; assay: (§6) In vitro electrophysiological activity in canine cardiac occurred is 100 uM; format: functional, Canis lupus familiaris, Heart
[13] = tested on: Canis familiaris; assay: Conduction time was determined by intraduodenal administration of two doses of 10 mg/kg (low dose) of compound in anesthetized dogs. Value was reported for experiment 2; format: functional, Canis lupus familiaris; summary of the method: as §1
[14] = species on record: Canis familiaris; assay: In vitro electrophysiological evaluation in canine cardiac Purkinje fibres reported as % change for action potential duration at a concentration of 10 uM; format: functional, Canis lupus familiaris, Purkinje fiber; summary of the method: as §5
[15] = tested on: Canis familiaris; assay: Left ventricular refractory period was determined by intraduodenal administration of two doses of 24 mg/kg (high dose) of compound in anesthetized dogs. Value was reported for experiment 2; format: functional, Canis lupus familiaris, Cardiac ventricle
[16] = tested on: Canis familiaris; assay: Conduction time was determined by intraduodenal administration of two doses of 10 mg/kg (low dose) of compound in anesthetized dogs. Value was reported for experiment 1; format: functional, Canis lupus familiaris; summary of the method: as §1
[17] = species on record: Canis familiaris; assay: In vitro electrophysiological evaluation in canine cardiac ventricular muscle reported as maximum % change for functional refractory period (FRP) at 0.1-100 uM concentration range; concentration at which it occurred is 100 uM.; set-up: species or system Canis lupus familiaris, Muscle tissue
Summary of the method: (§7)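 Canine right ventricle and papillary muscle strips in oxygenated Tyrode's solution, fitted with stimulating and recording electrodes. The extra-stimulus conduction-interval method was adapted for in vitro use. FRP and CT were read from a conduction-interval curve before and after various compound concentrations, and expressed as percent change from control. Compounds were taken from 10 mM deionized-water stock into Tyrode's. Each strip was used once as its own control.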

[18] = tested on: Canis familiaris; assay: Heart rate was determined by intraduodenal administration of two dosages of 24 mg/kg of compound in anesthetized dogs. Value was reported for experiment 2; format: functional, Canis lupus familiaris; summary of the method: as §1
[19] = species on record: Canis familiaris; assay: In vitro electrophysiological evaluation in canine cardiac Purkinje fibres reported as % change for action potential duration at 1-100 uM concentration range; format: functional, Canis lupus familiaris, Purkinje fiber; summary of the method: as §5
[20] = species on record: Canis familiaris; assay: as §4; format: functional, Canis lupus familiaris, Heart; remark: listed apart in the source
[21] = species on record: Canis familiaris; assay: In vitro electrophysiological evaluation in canine cardiac Purkinje fibres reported as percent change Vmax at 10 uM at concentration range of 1-100 uM.; format: functional; conditions: Canis lupus familiaris, Purkinje fiber; summary of the method: as §5
[22] = tested on: Canis familiaris; assay: Mean arterial blood pressure was determined by intraduodenal administration of two dosages of 24 mg/kg of compound in anesthetized dogs. Value was reported for experiment 2; format: functional, Canis lupus familiaris
[23] = species on record: Canis familiaris; assay: In vitro electrophysiological evaluation in canine cardiac ventricular muscle reported as % change for the functional refractory period (FRP) at 10 uM at concentration range of 0.1-100 uM; set-up: species or system Canis lupus familiaris, Muscle tissue; summary of the method: as §7
[24] = tested on: Canis familiaris; assay: Left ventricular refractory period was determined by intraduodenal administration of two doses of 10 mg/kg (low dose) of compound in anesthetized dogs. Value was reported for experiment 1; format: functional, Canis lupus familiaris, Cardiac ventricle
[25] = species on record: Canis familiaris; assay: In vitro electrophysiological evaluation in canine cardiac Purkinje fibres reported as percent change Vmax at 10 uM at concentration range of 1-100 uM; Minimal (<10% decrease or increase in V max).; format: functional; conditions: Canis lupus familiaris, Purkinje fiber; summary of the method: as §5
[26] = tested on: Canis familiaris; assay: Left ventricular refractory period was determined by intraduodenal administration of two doses of 10 mg/kg (low dose) of compound in anesthetized dogs. Value was reported for experiment 2; format: functional, Canis lupus familiaris, Cardiac ventricle
[27] = tested on: Canis familiaris; assay: Mean arterial blood pressure was determined by intraduodenal administration of two dosages of 10 mg/kg of compound in anesthetized dogs. Value was reported for experiment 2; format: functional, Canis lupus familiaris; summary of the method: as §3
[28] = tested on: Canis familiaris; assay: Left ventricular refractory period was determined by intraduodenal administration two doses of 30 mg/kg (high dose) of compound in anesthetized dogs. Value was reported for experiment 1; format: functional, Canis lupus familiaris, Cardiac ventricle
[29] = species on record: Canis familiaris; assay: In vitro electrophysiological evaluation in canine cardiac ventricular muscle reported as maximum % change for conduction time(CT) at 0.1-100 uM concentration range; Minimal (<10% decrease or increase in CT).; format: functional, Canis lupus familiaris, Muscle tissue; summary of the method: as §7
[30] = species on record: Canis familiaris; assay: In vitro electrophysiological evaluation in canine cardiac Purkinje fibres reported as percent change Vmax at 10 uM at concentration range of 0.1-100 uM; Minimal (<10% decrease or increase in V max).; format: functional, organism-based; conditions: Canis lupus familiaris, Purkinje fiber; summary of the method: as §5
[31] = species on record: Canis familiaris; assay: as §6; format: functional, Canis lupus familiaris, Heart; remark: listed apart in the source
[32] = species on record: Canis familiaris; assay: as §2; format: functional; conditions: Canis lupus familiaris; Heart; remark: listed apart in the source
[33] = species on record: Canis familiaris; assay: In vitro electrophysiological evaluation in canine cardiac ventricular muscle reported as maximum % change for functional refractory period (FRP) at 0.1-100 uM concentration range; concentration at which it occurred is 1 uM; set-up: species or system Canis lupus familiaris, Muscle tissue; summary of the method: as §7
[34] = species on record: Canis familiaris; assay: In vitro electrophysiological evaluation in canine cardiac ventricular muscle reported as maximum % change for functional refractory period (FRP) at 0.1-100 uM concentration range; concentration at which it occurred is 10 uM; set-up: species or system Canis lupus familiaris, Muscle tissue; summary of the method: as §7
[35] = species on record: Canis familiaris; assay: In vitro electrophysiological evaluation in canine cardiac ventricular muscle reported as maximum % change for conduction time(CT) at 0.1-100 uM concentration range; concentration at which it occurred is 100 uM; format: functional, Canis lupus familiaris, Muscle tissue; summary of the method: as §7
[36] = species on record: Canis familiaris; assay: In vitro electrophysiological evaluation in canine cardiac Purkinje fibres reported as % change for action potential duration at 10 uM at 1-100 uM concentration range; format: functional, Canis lupus familiaris, Purkinje fiber; summary of the method: as §5
[37] = species on record: Canis familiaris; assay: In vitro electrophysiological evaluation in canine cardiac ventricular muscle reported as maximum % change for functional refractory period (FRP) at 0.1-100 uM concentration range; concentration at which it occurred is 100 uM; set-up: species or system Canis lupus familiaris, Muscle tissue; summary of the method: as §7

Cl.O=C(CCC1C(=O)C2CCN1CC2)c1ccc([N+](=O)[O-])cc1 (centres undefined)
HR [1]: -23%
HR [2]: -31%
Vmax [3]: -23%
HR [4]: -35%
Mean blood pressure [5]: -21%
APD95 [6]: 53%
CT [7]: 2%
Mean blood pressure [8]: -11%
CT [9]: 11%
Vmax [10]: < 10%
CT [11]: <10%
APD95 [12]: 13% and -10%
CT [13]: 6%
APD95 [14]: 36%
LV FRP [15]: 19%
CT [16]: -1%
FRP [17]: 25% and 22%
HR [18]: -40%
APD95 [19]: 53% and 25%
APD95 [20]: 36% and 25%
Vmax [21]: -17%
Mean blood pressure [22]: -1%
FRP [23]: 15% and 17%
LV FRP [24]: 14%
Vmax [25]: < 10%
LV FRP [26]: 16%
Mean blood pressure [27]: -10%
LV FRP [28]: 15%
CT [29]: <10%

Cl.O=C(CCC1C(=O)C2CCN1CC2)c1ccc(Cl)c([N+](=O)[O-])c1 (centres undefined)
Vmax [3]: -37% and -42%
Vmax [30]: < 10%
CT [11]: <10%
APD95 [12]: 4% and -11%
APD95 [14]: 4% and 3%
APD95 [31]: 11%
Vmax [32]: -13%
FRP [33]: 14%
FRP [34]: 21%
CT [35]: 14% and 21%
FRP [23]: 21% and 14% and 26%
APD95 [36]: 1%
Vmax [25]: < 10%
FRP [37]: 44%
CT [29]: <10%
